From ChEMBL document CHEMBL1132598, “Synthesis, corticotropin-releasing factor receptor binding affinity, and pharmacokinetic properties of triazolo-, imidazo-, and pyrrolopyrimidines and -pyridines” (J Med Chem, 1999)

Assays:
[1] = biological target: T1, Corticotropin-releasing factor receptor 1 (Homo sapiens, UniProt P34998); test: Binding affinity to recombinant human Corticotropin releasing factor receptor 1 (hCRF1) expressed in 293EBNA cells; assay type: cell-based
T1 sequence (P34998 whole entry): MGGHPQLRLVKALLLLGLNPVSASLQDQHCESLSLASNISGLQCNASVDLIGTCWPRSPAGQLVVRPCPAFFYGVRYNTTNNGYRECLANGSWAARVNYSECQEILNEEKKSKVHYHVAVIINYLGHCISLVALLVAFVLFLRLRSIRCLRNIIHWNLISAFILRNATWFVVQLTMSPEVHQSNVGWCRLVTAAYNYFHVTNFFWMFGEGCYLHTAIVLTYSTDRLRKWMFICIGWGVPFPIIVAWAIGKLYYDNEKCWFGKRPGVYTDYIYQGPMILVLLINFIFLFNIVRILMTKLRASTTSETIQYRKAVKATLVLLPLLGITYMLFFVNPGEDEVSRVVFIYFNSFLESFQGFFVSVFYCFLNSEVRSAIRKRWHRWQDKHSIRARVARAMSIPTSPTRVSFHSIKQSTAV

Rattus norvegicus = test: The Plasma area under the compound concentration -time curve was measured in rats after oral administration of 1 mg/kg dose; assay type: ADME, organism-based; set-up: dose 1 mg/kg, route oral; settings: in vivo
Outline: (§1)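 Rats were given a single 1 mg/kg oral dose, as a 0.25% methylcellulose suspension or as a solution in EtOH/PG (20:80). Animals were sacrificed at 30 min and 1, 2, 4, 8 and 16 h, with blood collected into EDTA. Plasma was separated by centrifugation and extracted liquid–liquid. Analysis was by LC/MS/MS. Each value is a single determination or the average of two.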

[2] = The Peak plasma concentration was measured in rats after oral administration of 1 mg/kg dose; assay type: ADME, organism-based; set-up: dose 1 mg/kg, route oral; settings: rat; outline: as §1
[3] = Oral bioavailability in rat (dose 1 mg/kg); assay type: ADME, organism-based; settings: in vivo; outline: as §1

COCC(COC)Oc1nc(C)nc2c1nnn2-c1ccc(C(C)C)cc1Br
Ki [1]: 0.0071 µM

CCCC(CC)Nc1nc(C)nc2c1nnn2-c1ccc(C(C)C)cc1Br (stereo unspecified)
Ki [1]: 0.0028 µM

CCCCC(CC)Oc1nc(C)nc2c1ncn2-c1ccc(C(C)C)cc1Br (stereo unspecified)
Ki [1]: 0.0029 µM

Cc1nc(N(CCO)CCO)c2nnn(-c3ccc(C(C)C)cc3Br)c2n1
Ki [1]: 3.46 µM

COCCN(CCOC)c1nc(C)nc2c1nnn2-c1ccc(N(C)C)cc1C(F)(F)F
Ki [1]: 0.0235 µM

COCCN(CCOC)c1nc(C)nc2c1ncn2-c1ccc(C(C)C)cc1Br
Ki [1]: 0.0059 µM

CCCCN(CC)c1nc(C)nc2c1nnn2-c1ccc(C(C)=O)cc1Br
Ki [1]: 0.0337 µM

CCN(CC)c1nc(C)nc2c1ncn2-c1ccc(C(C)C)cc1Br
Ki [1]: 0.0124 µM

COCCN(CCOC)c1nc(C)nc2c1nnn2-c1ccc(C(C)C)cc1SC
Ki [1]: 0.0153 µM

COCCN(CCOC)c1nc(C)nc2c1nc(C)n2-c1ccc(C(C)C)cc1Br
Ki [1]: 0.0067 µM

CCC(COC)N(C)c1nc(C)nc2c1nnn2-c1ccc(C(C)C)cc1Br (stereo unspecified)
Ki [1]: 0.0112 µM

CCCCN(CC)c1nc(C)nc2c1nnn2-c1ccc(Br)cc1Br
Ki [1]: 0.0204 µM

COCCN(CCOC)c1nc(C)nc2c1nnn2-c1ccc(OC(F)(F)F)cc1Br
Ki [1]: 0.0332 µM

CCCCN(CCCC)c1nc(C)nc2c1nnn2-c1ccc(C(C)C)cc1Br
Ki [1]: 0.0325 µM

CCC(CC)Nc1nc(C)nc2c1nnn2-c1c(C)cc(C)cc1C
Ki [1]: 0.0057 µM

CCCCN(CC)c1nc(C)nc2c1nnn2-c1c(Cl)cc(OC)cc1OC
Ki [1]: 0.0044 µM

CCCCN(CC)c1nc(C)nc2c1ncn2-c1c(C)cc(C)cc1C
Ki [1]: 0.025 µM

COCCN(CCOC)c1nc(C)nc2c1ncn2-c1c(C)cc(C)cc1C
Ki [1]: 0.0207 µM

CCCCN(CCCC)c1nc(C)nc2c1ncn2-c1ccc(C(C)C)cc1Br
Ki [1]: 0.0061 µM

COCCN(Cc1cccnc1)c1nc(C)nc2c1nnn2-c1ccc(C(C)C)cc1Br
Ki [1]: 0.0485 µM

COCCCNc1nc(C)nc2c1nnn2-c1ccc(C(C)C)cc1Br
Ki [1]: 0.291 µM

CCC(COC)Oc1nc(C)nc2c1nnn2-c1ccc(C(C)C)cc1Br (stereo unspecified)
AUC T (Rattus norvegicus): 21 nM·h
Cmax [2]: 5.9 nM
bioavailability [3]: 6%
Ki [1]: 0.0019 µM

CCCCN(CC)c1cc(C)nc2c1nnn2-c1ccc(C(C)C)cc1SC
Ki [1]: 0.0022 µM

CCC(CO)Nc1nc(C)nc2c1nnn2-c1ccc(C(C)C)cc1Br (stereo unspecified)
Ki [1]: 0.0253 µM

CCN(c1nc(C)nc2c1nnn2-c1ccc(C(C)C)cc1Br)C(COC)COC
Ki [1]: 0.123 µM

COCCN(CCOC)c1nc(C)nc2c1c(C)c(C)n2-c1c(C)cc(C)cc1C
Ki [1]: 0.0071 µM

COCCCN(CCOC)c1nc(C)nc2c1nnn2-c1ccc(C(C)C)cc1Br
Ki [1]: 0.0669 µM

CCC(CC)Oc1nc(C)nc2c1nnn2-c1ccc(C(C)C)cc1Br
Ki [1]: 0.0019 µM

CCCC(C)Nc1nc(C)nc2c1nnn2-c1c(C)cc(C)cc1C (stereo unspecified)
Ki [1]: 0.0071 µM

CCC(CO)Nc1nc(C)nc2c1c(C)c(C)n2-c1c(C)cc(C)cc1C (stereo unspecified)
Ki [1]: 0.0273 µM

CCCC(CN(C)C)Nc1nc(C)nc2c1nnn2-c1ccc(C(C)C)cc1Br (stereo unspecified)
Ki [1]: 0.0387 µM

CCCC(CCC)Nc1nc(C)nc2c1ncn2-c1ccc(C(C)C)cc1Br
Ki [1]: 0.0036 µM

CCC(Nc1nc(C)nc2c1nnn2-c1ccc(C(C)C)cc1Br)C(=O)OC (stereo unspecified)
Ki [1]: 0.0194 µM

COCC(Cc1ccccc1)Nc1nc(C)nc2c1nnn2-c1ccc(C(C)C)cc1Br (stereo unspecified)
Ki [1]: 0.0367 µM

COCC(Cc1ccccc1)Nc1nc(C)nc2c1nnn2-c1c(C)cc(C)cc1C (stereo unspecified)
Ki [1]: 0.0277 µM

CCN(CCOC)c1nc(C)nc2c1nnn2-c1ccc(C(C)C)cc1Br
Ki [1]: 0.0105 µM

COCCN(CCOC)c1cc(C)nc2c1nnn2-c1ccc(C(C)C)cc1Br
Ki [1]: 0.0047 µM

COCCN(CCOC)c1nc(C)nc2c1ncn2-c1c(Br)cc(OC)cc1OC
Ki [1]: 0.0313 µM

COCCN(CCOC)c1nc(C)nc2c1nnn2-c1c(C)cc(C)cc1C
Ki [1]: 0.0241 µM

CCC(CC)Nc1nc(C)nc2c1nnn2-c1ccc(C(C)C)cc1Br
Ki [1]: 0.0052 µM

Cc1nc(N2CCCC2)c2nnn(-c3ccc(C(C)C)cc3Br)c2n1
Ki [1]: 0.194 µM

COCCN(CCOC)c1cc(C)nc2c1nc(C)n2-c1ccc(C(C)C)cc1Br
Ki [1]: 0.0098 µM

COCCNc1nc(C)nc2c1nnn2-c1ccc(C(C)C)cc1Br
Ki [1]: 0.242 µM

COCCN(CCOC)c1nc(C)nc2c1nnn2-c1ccc(N(C)C)cc1Br
Ki [1]: 0.0105 µM

CCOCC(COCC)Oc1nc(C)nc2c1nnn2-c1ccc(C(C)C)cc1Br
Ki [1]: 0.0397 µM

CCCCC(CCCC)Nc1nc(C)nc2c1nnn2-c1ccc(C(C)C)cc1Br
Ki [1]: 0.0045 µM

COCCN(CCOC)c1cc(C)nc2c1nnn2-c1ccc(C(C)C)cc1S(C)(=O)=O
Ki [1]: 0.476 µM

COCCN(CCOC)c1nc(C)nc2c1nnn2-c1c(Br)cc(OC)cc1OC
Ki [1]: 0.0283 µM

CCCCN(CC)c1nc(C)nc2c1nnn2-c1ccc(N(C)C)cc1C(F)(F)F
Ki [1]: 0.0154 µM

CCCCC(CC)Nc1nc(C)nc2c1nnn2-c1ccc(C(C)C)cc1Br (stereo unspecified)
Ki [1]: 0.0031 µM

COCCN(CCOC)c1nc(C)nc2c1nnn2-c1ccc(Br)cc1Br
Ki [1]: 0.0074 µM

CCCCC(CC)Nc1nc(C)nc2c1nnn2-c1c(C)cc(C)cc1C (stereo unspecified)
Ki [1]: 0.0076 µM

COCC(COC)Nc1nc(C)nc2c1nnn2-c1ccc(C(C)C)cc1Br
Ki [1]: 0.0103 µM

CCCCc1nc2c(N(CC)CCCC)nc(C)nc2n1-c1c(Cl)cc(OC)cc1OC
Ki [1]: 0.022 µM

CCCCN(CC)c1nc(C)nc2c1nnn2-c1ccc(S(C)(=O)=O)cc1Br
Ki [1]: 0.1 µM

COCCN(CCOC)c1nc(C)nc2c1nnn2-c1c(C)cc(C)nc1C
Ki [1]: 0.416 µM

CCCCN(CC)c1nc(C)nc2c1nnn2-c1c(C)cc(C)cc1C
Ki [1]: 0.0275 µM

CCCCC(CC)Nc1nc(C)nc2c1ncn2-c1ccc(C(C)C)cc1Br (stereo unspecified)
Ki [1]: 0.0051 µM

CCCCN(CC)c1nc(C)nc2c1ncn2-c1ccc(C(C)C)cc1Br
Ki [1]: 0.0043 µM

COCCN(CCOC)c1cc(C)nc2c1nnn2-c1ccc(C(C)C)cc1SC
Ki [1]: 0.0047 µM

CCN(CCOC)c1nc(C)nc2c1ncn2-c1ccc(C(C)C)cc1Br
Ki [1]: 0.0092 µM

CCCCN(CC)c1ncnc2c1nnn2-c1ccc(C(C)C)cc1Br
Ki [1]: 0.287 µM

CCN(CCOC)c1nc(C)nc2c1nnn2-c1c(C)cc(C)cc1C
Ki [1]: 0.0207 µM

COCCN(CCOC)c1nc(C)nc2c1nnn2-c1c(Cl)cc(OC)cc1OC
Ki [1]: 0.021 µM

CCCCN(CC)c1nc(C)nc2c1nc(-c1ccccc1)n2-c1c(Cl)cc(OC)cc1OC
Ki [1]: 0.133 µM

COCC(C)(C)Nc1nc(C)nc2c1nnn2-c1ccc(C(C)C)cc1Br
Ki [1]: 0.195 µM

CCCC(Nc1nc(C)nc2c1nnn2-c1ccc(C(C)C)cc1Br)C(=O)N(C)C (stereo unspecified)
Ki [1]: 0.235 µM

Cc1cc(C)c(-n2c(C)c(C)c3c(N4CCOCC4)nc(C)nc32)c(C)c1
Ki [1]: 0.201 µM

CCCCNc1nc(C)nc2c1c(C)c(C)n2-c1c(C)cc(C)cc1C
Ki [1]: 0.029 µM

COCCNc1nc(C)nc2c1ncn2-c1ccc(C(C)C)cc1Br
Ki [1]: 0.21 µM

C=CCN(CCOC)c1nc(C)nc2c1nnn2-c1ccc(C(C)C)cc1Br
Ki [1]: 0.0043 µM

Cc1nc(N2CCCCC2)c2nnn(-c3ccc(C(C)C)cc3Br)c2n1
Ki [1]: 0.046 µM

CCC(COC)Nc1nc(C)nc2c1nnn2-c1c(C)cc(C)cc1C (stereo unspecified)
Ki [1]: 0.0594 µM

COCCN(CCOC)c1nc(C)nc2c1nnn2-c1c(Br)cc(OC)cc1N(C)C
Ki [1]: 0.0482 µM

CCN(CC)c1nc(C)nc2c1nnn2-c1ccc(C(C)C)cc1Br
Ki [1]: 0.0253 µM

CCCCNc1nc(C)nc2c1nnn2-c1ccc(C(C)C)cc1Br
Ki [1]: 0.0696 µM

CCCC(CCC)Nc1nc(C)nc2c1nnn2-c1ccc(Br)cc1Br
Ki [1]: 0.0008 µM

CCCCN(CC)c1nc(C)nc2c1ncn2-c1c(Br)cc(OC)cc1OC
Ki [1]: 0.0035 µM

CCCCN(CC)c1nc(C)nc2c1nc(C(F)(F)F)n2-c1ccc(C(C)C)cc1Br
Ki [1]: 0.0014 µM

CCCCN(CC)c1nc(C)nc2c1nnn2-c1ccc(SC)cc1Br
Ki [1]: 0.0106 µM

COCCN(CCOC)c1nc(C)nc2c1nnn2-c1ccc(C(C)C)cc1
Ki [1]: 3.92 µM

CCCCN(CC)c1cc(C)nc2c1nc(C)n2-c1ccc(C(C)C)cc1Br
Ki [1]: 0.0039 µM

CCCCC(CC)Oc1nc(C)nc2c1nnn2-c1ccc(C(C)C)cc1Br (stereo unspecified)
Ki [1]: 0.0015 µM

COCCN(CC1CC1)c1nc(C)nc2c1nnn2-c1ccc(C(C)C)cc1Br
Ki [1]: 0.0046 µM

COCCN(CCOC)c1ncnc2c1nnn2-c1ccc(C(C)C)cc1Br
Ki [1]: 0.203 µM

COCC(COC)N(C)c1nc(C)nc2c1nnn2-c1ccc(C(C)C)cc1Br
Ki [1]: 0.0213 µM

CCCC(CCC)Nc1nc(C)nc2c1nnn2-c1c(C)cc(C)cc1C
Ki [1]: 0.004 µM

CCCCN(CC)c1nc(C)nc2c1ncn2-c1c(Cl)cc(OC)cc1OC
Ki [1]: 0.0052 µM

CCCC(CC)Nc1nc(C)nc2c1ncn2-c1ccc(C(C)C)cc1Br (stereo unspecified)
Ki [1]: 0.0044 µM

CCCCN(CC)c1nc(C)nc2c1nc(C)n2-c1c(Cl)cc(OC)cc1OC
Ki [1]: 0.0035 µM

Cc1nc(NC2CCCC2)c2nnn(-c3ccc(C(C)C)cc3Br)c2n1
Ki [1]: 0.12 µM

COCCN(CCO)c1nc(C)nc2c1nnn2-c1ccc(C(C)C)cc1Br
Ki [1]: 0.064 µM

CCC(CC)Oc1nc(C)nc2c1ncn2-c1ccc(C(C)C)cc1Br
Ki [1]: 0.0035 µM

CCCCN(CC)c1nc(C)nc2c1nnn2-c1c(Br)cc(OC)cc1OC
Ki [1]: 0.003 µM

CCC(COC)Nc1nc(C)nc2c1nnn2-c1ccc(C(C)C)cc1Br (stereo in doubt; 4y)
Ki [1]: 0.0075 µM

CCC(COC)Nc1nc(C)nc2c1nnn2-c1ccc(C(C)C)cc1Br (stereo in doubt; 4z)
Ki [1]: 0.0094 µM

CCCCN(CC)c1nc(C)nc2c1c(C)c(C)n2-c1c(C)cc(C)cc1C [ANTALARMIN]
Ki [1]: 0.00084 µM

CCCCN(CC)c1nc(C)nc2c1c(C)cn2-c1c(C)cc(C)cc1C [CP-154526]
Ki [1]: 0.00161 µM
